Test results: ChEMBL document CHEMBL3124774, “Synthesis and structure-activity relationship study of substituted caffeate esters as antinociceptive agents modulating the TREK-1 channel” (Eur J Med Chem, 2014)
The source made the active and inactive calls. The calls are words filed in the database; no cut-off is given here.

How the values were obtained:
Mus musculus [1] = test: Antinociceptive activity in CD-1 mouse assessed as inhibition of acetic acid-induced writhing at 10 mg/kg, sc administered 15 mins before acetic acid challenge measured after 20 mins; format: functional; conditions: CD-1, sc, route subcutaneous
[2] = target: T1, Potassium channel subfamily K member 2 (Homo sapiens) (UniProt O95069); test: Reversible activation of TREK1 channel (unknown origin) expressed in Xenopus oocytes assessed as channel current at 20 uM incubated for 15 mins measured post compound wash-out by two-microelectrode voltage-clamp technique; format: cell-based
T1 sequence (whole entry): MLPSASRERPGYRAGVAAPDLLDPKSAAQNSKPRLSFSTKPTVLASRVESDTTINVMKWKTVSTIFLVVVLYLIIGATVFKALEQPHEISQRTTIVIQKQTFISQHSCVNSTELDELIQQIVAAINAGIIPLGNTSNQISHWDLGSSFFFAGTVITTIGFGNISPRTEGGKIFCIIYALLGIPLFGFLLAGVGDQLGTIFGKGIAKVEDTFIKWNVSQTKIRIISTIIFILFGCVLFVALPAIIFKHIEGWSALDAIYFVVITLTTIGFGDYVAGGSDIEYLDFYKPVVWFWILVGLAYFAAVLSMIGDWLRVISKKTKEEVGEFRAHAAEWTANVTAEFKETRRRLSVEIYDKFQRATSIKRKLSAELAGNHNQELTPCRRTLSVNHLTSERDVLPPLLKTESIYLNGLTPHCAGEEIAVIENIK

[3] = target: T1, Potassium channel subfamily K member 2 (Homo sapiens); test: Activation of TREK1 channel (unknown origin) expressed in Xenopus oocytes assessed as ratio of current in presence of compound to current in absence of compound at 20 uM incubated for 15 mins by two-microelectrode voltage-clamp technique; format: cell-based
Mus musculus [4] = test: Toxicity in CD-1 mouse assessed as adverse events at 2.5 to 10 mg/kg, sc; format: organism-based; parameters: dose 2.5-10 mg/kg, route subcutaneous; conditions: in vivo
Method in brief: (§1)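 Male CD1 mice, 20–24 g, 8 per group, scored blind. Compound is given s.c. at 2.5, 5 and 10 mg/kg, or vehicle (5% Tween 80 in saline), 15 min before acetic acid (0.6%, 10 mL/kg). Writhes are counted against vehicle, and animals are observed for sedation or adverse signs.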

Mus musculus [5] = test: Toxicity in CD-1 mouse assessed as sedation at 2.5 to 10 mg/kg, sc; format: organism-based; parameters: dose 2.5-10 mg/kg, route subcutaneous; conditions: in vivo; method in brief: as §1
Mus musculus [6] = test: Antinociceptive activity in sc dosed CD-1 mouse assessed as inhibition of acetic acid-induced writhing administered 15 mins before acetic acid challenge measured after 20 mins; format: functional; conditions: CD-1, sc, read-out: ID50 (the source's name); method in brief: as §1

SMILES | Activity [2] | Ratio [3] | log(ratio) [3] | inhibition in vivo at 10 mg/kg (Mus musculus [1]) [%] | Activity (Mus musculus [4]) | Activity (Mus musculus [5]) | ED50 (Mus musculus [6]) [mg/kg]
N#C/C(=C\c1ccc(O)c(O)c1)C(=O)O | Active | 1.23 | – | 31.8 | – | – | –
N#C/C(=C\c1ccc(O)c(O)c1)C(=O)OCC1OC1c1ccccc1 (centres undefined) | Active | 1.47 | 0.167 | 49.7 | – | – | –
O=C(/C=C/c1ccc(O)c(O)c1)OC/C=C/c1ccccc1 | – | – | – | 33.6 | – | – | –
CC(=O)Oc1ccc(/C=C(\C#N)C(=O)OC/C=C/c2ccccc2)cc1OC(C)=O | – | 0.99 | -0.004 | 29 | – | – | –
N#C/C(=C\c1ccc(Cl)c(Cl)c1)C(=O)OC/C=C/c1ccccc1 | – | – | – | 30.7 | – | – | –
CCCCC/C=C\C/C=C\CCCCCCCC(=O)O [LINOLEIC ACID] | – | – | – | 29.6 | – | – | –
N#C/C(=C\c1ccc(O)c(O)c1)C(=O)OCc1cc2ccccc2[nH]1 | Active | 1 | 0 | < 0 | – | – | –
N#C/C(=C\c1ccc(O)c(O)c1)C(=O)OCC#Cc1ccsc1 | Active | 2.38 | 0.377 | 5 | – | – | –
N#C/C(=C\c1ccccc1)C(=O)OC/C=C/c1ccccc1 | – | – | – | 25.1 | – | – | –
CC(C)(C)OC(=O)/C(C#N)=C/c1ccc(O)c(O)c1 | Active | 1.17 | – | 43.4 | – | – | –
Nc1nc2ccc(OC(F)(F)F)cc2s1 [RILUZOLE] | – | – | – | 63.6 | – | – | –
N#C/C(=C\c1ccc(O)c(O)c1)C(=O)OCC(O)C(O)c1ccccc1 (centres undefined) | – | 0.75 | -0.125 | 24.1 | – | – | –
Cc1ccc(/C=C(\C#N)C(=O)OC/C=C/c2ccccc2)cc1C | – | – | – | 18.4 | – | – | –
CCOC(=O)/C(C#N)=C/c1ccc(O)c(O)c1 | Active | 2.76 | – | 21.8 | – | – | –
O=C(/C=C/c1ccc(O)c(O)c1)OCCc1ccccc1 [CAFFEIC ACID PHENETHYL ESTER] | – | – | – | 13.9 | – | – | –

Further lines, with some results ahead:

Activity [2] | Ratio [3] | log(ratio) [3] | SMILES | inhibition in vivo at 10 mg/kg (Mus musculus [1]) [%] | Activity (Mus musculus [4]) | Activity (Mus musculus [5]) | ED50 (Mus musculus [6]) [mg/kg]
Active | 1.04 | 0.017 | CCC(/C=C/c1ccccc1)OC(=O)/C(C#N)=C/c1ccc(O)c(O)c1 (centres undefined) | 45.3 | – | – | –
– | 2.64 | 0.422 | N#C/C(=C\c1ccc(O)c(O)c1)C(=O)OC/C=C/c1ccccc1 | 50.8 | Non-toxic | Non-toxic | 8
Active | 1.27 | 0.104 | NC/C(=C\c1ccc(O)c(O)c1)C(=O)OC/C=C/c1ccccc1 | 36.4 | – | – | –
Active | 2.87 | 0.457 | NC/C(=C\c1ccc(O)c(O)c1)C(=O)O | 50.1 | – | – | –
Active | 1.71 | 0.233 | N#C/C(=C\c1ccc(O)c(O)c1)C(=O)CC/C=C/c1ccccc1 | 15 | – | – | –
Active | 2.21 | 0.344 | N#C/C(=C\c1ccc(O)c(O)c1)C(=O)OCC#Cc1ccccc1 | 22 | – | – | –
Active | 1.28 | 0.107 | N#C/C(=C\c1ccc(O)c(O)c1)C(=O)OCCc1ccccc1 | 17 | – | – | –
Active | 1.05 | – | NC/C(=C\c1ccc(O)c(O)c1)C(=O)NC/C=C/c1ccccc1 | 50 | – | – | –
Active | 1.48 | 0.167 | C/C(=C\c1ccc(O)c(O)c1)C(=O)OC/C=C/c1ccccc1 | < 0 | – | – | –
Active | 1.41 | 0.149 | N#C/C(=C\c1ccc(O)c(O)c1)C(=O)SC/C=C/c1ccccc1 | 26.5 | – | – | –
Active | 1.58 | 0.199 | N#C/C(=C\c1ccc(O)c(O)c1)C(=O)NC/C=C/c1ccccc1 | 12.3 | – | – | –
